Screening results from PubChem BioAssay.
Rows were chosen to be rich in hits. Some 5.1% of all compounds tested hit in one or more screens of this group.
SF1 activator: SF-1 (human) activation; CHO-K1 Gal4-SF-1 LBD luciferase reporter; % increase over DMSO SF-1-specific signal; activation, % at 10 µM; 65,000 compounds, 1.9% hits; AID 522;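 active = activation above the mean activation of all tested compounds plus 3 SD, cut at about 50% in these data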
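Material: Transient Gal4-SF-1 LBD reporter, CHO-K1 | Input: 4,000 cells/well | Dosing: One dose, 10 µM compound, 1% DMSO | Incubation: 20 h compound treatment, 37 °C | Detection: SteadyLite luciferase luminescence | Evaluation: Percent activation relative to DMSO median and mock-transfected background | Benchmarks: DMSO-treated SF-1-transfected cells as negative, DMSO-treated mock-transfected cells lacking SF-1 as background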
ERa coact pot: ER-alpha (human) coactivator binding potentiation. AID 639. 86,000 compounds, 1.3% hits. coactivator binding (% of control), % at 25.6 µM. TR-FRET ERalpha-LBD/SRC-Cy5 coactivator binding, 2 h; 100 = basal binding, no effect; in the data active = activity above about 200%;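 note: binding measured in presence of low estradiol as agonist stimulus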
Target sequence (P03372 whole entry, looked up, the tested form may be a part): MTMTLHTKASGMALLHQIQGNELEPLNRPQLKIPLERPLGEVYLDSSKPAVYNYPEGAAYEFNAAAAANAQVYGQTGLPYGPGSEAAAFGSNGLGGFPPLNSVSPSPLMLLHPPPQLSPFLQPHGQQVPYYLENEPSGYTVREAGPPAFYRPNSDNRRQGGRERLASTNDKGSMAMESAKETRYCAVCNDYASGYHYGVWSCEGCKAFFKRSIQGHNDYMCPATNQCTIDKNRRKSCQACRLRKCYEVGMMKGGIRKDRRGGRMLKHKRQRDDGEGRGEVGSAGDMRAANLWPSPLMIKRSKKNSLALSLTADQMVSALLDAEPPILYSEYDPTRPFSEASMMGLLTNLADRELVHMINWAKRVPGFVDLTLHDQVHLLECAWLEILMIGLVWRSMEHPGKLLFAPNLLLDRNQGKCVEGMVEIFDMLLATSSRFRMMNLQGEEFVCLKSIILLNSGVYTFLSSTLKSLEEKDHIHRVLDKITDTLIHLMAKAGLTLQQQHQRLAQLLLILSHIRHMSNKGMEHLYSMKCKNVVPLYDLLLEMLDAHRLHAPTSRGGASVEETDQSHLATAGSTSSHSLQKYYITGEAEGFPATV
RORA act: activators of human nuclear receptor RORA; activation, % at 10 µM; 65,000 compounds, 1.5% hits; P35398; CHO-K1 Gal4-RORA LBD luciferase reporter, luminescence; percent increase over mock-subtracted basal signal;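 active = activation above the mean of all tested compounds plus 3 SD, cut at about 49% in these data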
BAP1 inh: inhibitors of human BAP1 deubiquitinase; 72,000 compounds, 0.48% hits; calls only at 20 µM; Q92560; AID 436; recombinant BAP1, Ub-AMC hydrolysis fluorescence kinetic; active compounds read low;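 active = activity remaining at or below 50% of control, provided the compound also passes the data quality filters; inactive = the rest, including low values that fail the filters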
ERa SRC1 inh: blocks coactivator binding to human estrogen receptor alpha. inhibition, % at 25.6 µM. AID 629. P03372. 86,000 compounds, 1.7% hits. TR-FRET ER-alpha LBD / SRC-1 peptide, estradiol-bound; in the data active = inhibition above about 50%
ERb coact inh: blocks coactivator binding to human estrogen receptor beta; TR-FRET ER-beta LBD / SRC1-Cy5 peptide binding; receptor agonist-loaded with 1 µM estradiol; 86,000 compounds, 1.3% hits; Q92731; inhibition, % at 25.6 µM;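 active = compounds whose percent inhibition of the receptor-coactivator binding signal exceeds about 50% in the single-dose screen, limit read from the data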
A number is an active result; - = inactive; . = no result given; [ ] = remark or other dose.

SMILES | SF1 activator | ERa coact pot | RORA act | BAP1 inh | ERa SRC1 inh | ERb coact inh
COC(=O)CSc1nc2sc3c(c2c(=O)n1-c1ccc(C)cc1)CC(C)(C)OC3 | . | . | . | - | . | .
COc1ccc(NS(=O)(=O)c2cccc3c2C(=O)c2ccccc2C3=O)cc1 | . | . | . | - | . | .
CCC(=O)N1C(C(=O)NCc2ccc(OC)cc2)CSC1c1ccc(OC)cc1 (configuration not stated) | . | - | . | . | - | -
COc1cc(C(=O)Oc2c(CN3CCOCC3)cc(Cl)c3cccnc23)cc(OC)c1OC | - | 218 | - | - | - | -
COc1ccc(CNC(=O)COC(=O)c2cc(-c3ccco3)nc3ccccc23)cc1 | . | - | . | . | 87.0[fluorescence artefact?] | 76.8
O=c1oc2ccccc2c(Nc2ccc(O)cc2)c1[N+](=O)[O-] | . | - | . | . | - | -
COc1ccc(N/C(N)=N/c2nc(CSc3ccc(C)cc3)cc(=O)[nH]2)cc1 | - | - | - | - | - | -
Nc1cc(-c2nn[nH]n2)ccc1F | - | - | - | - | - | 60[fluorescence artefact?]
O=C(O)CCC(=O)c1ccc2c(c1)OCCO2 | - | - | - | - | - | -
CCOC(=O)c1ccc2nc(NC(=O)c3cccs3)sc2c1 | - | - | - | . | 78[fluorescence artefact?] | 54[fluorescence artefact?]
N#C/C(=N\Nc1ccccc1F)C(=N)N1CCCCC1 | . | - | . | . | - | 60[fluorescence artefact?]
CCOC(=O)N1c2ccccc2C=CC1OCC (configuration not stated) | . | 619 | . | . | - | -
Cc1nnc(NC(=O)CSc2nnc3scc(-c4ccc(C)c(C)c4)n23)s1 | - | 259 | - | - | - | -
CC(C)(C)c1nnc2sc(SCC(=O)c3ccccc3)nn2c1=O | - | - | - | - | - | -
CCOc1cc(C2C(C(=O)OCc3ccccc3)=C(C)NC3=C2C(=O)CC(c2ccccc2)C3)ccc1O (configuration not stated) | . | . | . | - | . | .
Clc1ccc2nc(CSc3nnc4ccccn34)cn2c1 | . | - | . | . | - | -
COc1ccc(C(=O)NCCCn2ccnc2)cc1 | - | - | - | . | - | -
Cc1cc2ccccc2nc1SCC(=O)N1c2ccccc2CC1C (configuration not stated) | . | - | . | . | - | -
CC(=O)N1CCn2c3c(c(=O)c4cc(C)ccc42)CCC31 (configuration not stated) | - | - | - | - | - | -
O=C(c1ccccc1N1C(=O)c2cccc3cccc(c23)C1=O)N1CCOCC1 | . | . | . | - | . | .
CCOC(=O)c1c(NC(=O)COc2ccccc2C)sc(C(C)=O)c1C | . | . | . | - | . | .
COCCN(CCOC)C(=O)c1c[nH]c2ccc(S(=O)(=O)N(C)c3ccc(F)cc3)cc2c1=O | - | - | - | . | 53.4[fluorescence artefact?] | -
COc1ccccc1N/C(N)=N/c1nc(CSc2ccc(C)cc2)cc(=O)[nH]1 | - | 257.9[fluorescence artefact?] | - | - | - | -
COc1nnc(-c2ccc(C(=O)N3C[C@@H]4C[C@H](C3)c3cccc(=O)n3C4)cc2)c2ccccc12 | - | 340 | - | - | - | -
CCOCCOC(=O)c1[nH]c2c(c1C)C(=O)CC(c1ccc(N(C)C)cc1)C2 (configuration not stated) | - | . | - | - | . | .
SMILES | SF1 activator | ERa coact pot | RORA act | BAP1 inh | ERa SRC1 inh | ERb coact inh
O=C(NCc1ccco1)c1cccc2ccccc12 | - | - | - | - | - | -
O=C(CSc1ncnc2c1oc1ccccc12)Nc1cccc(C(F)(F)F)c1 | - | - | - | - | - | -
COc1cccc(C2CC(c3ccccc3OC)n3ncnc3N2)c1 (configuration not stated) | - | 595[fluorescence artefact?] | - | - | - | -
CCOC(=O)c1c(NC(=O)CCC(=O)O)sc2c1CCC2 | . | . | . | - | . | .
CCn1c(CCCNC(=O)c2ccc(F)cc2)nc2ccccc21 | . | 269.7 | . | . | - | -
Cc1ccc(-c2n[nH]c(=S)n2C)cc1 | - | - | - | - | - | -
CC(NC(=O)C1CC1)C(c1cccs1)N1CCN(c2ccccc2)CC1 (configuration not stated) | - | - | - | - | - | 56[fluorescence artefact?]
O=C(CSc1nnc2scc(-c3ccccc3)n12)Nc1ccc2c(c1)OCCO2 | - | - | - | - | - | -
Cc1cc(C(=O)Nc2sc3c(c2C#N)CCC(C)C3)cs1 (configuration not stated) | - | - | 91 | . | - | -
CC(C)(C)NC(=O)C(c1ccc(F)cc1)N(Cc1ccco1)C(=O)c1csnn1 (configuration not stated) | - | - | - | - | - | -
O=C(CSc1nc2ccccc2[nH]1)N1CCN(c2ccc(F)cc2)CC1 | - | - | - | - | - | -
Cc1cc2cc3c(cc2nc1SCC(=O)N1c2ccccc2CC1C)OCO3 (configuration not stated) | . | - | . | . | 51[fluorescence artefact?] | -
Cn1c(SCC(=O)Nc2ccccc2F)nnc1-c1cc2ccccc2o1 | . | 597[fluorescence artefact?] | . | . | - | -
Cn1c(C(=O)NCCN2CCOCC2)cc2c(=O)n(C)c3ccccc3c21 | - | - | - | - | - | -
CCCNc1nc(N2CCOCC2)nc(N2CCOCC2)n1 | - | - | - | - | - | 55
COc1ccc2nc3oc(C(=O)Nc4ccc(OC)c(OC)c4)cc3cc2c1 | . | - | . | . | 63[fluorescence artefact?] | -
COc1ccc(CNc2ccc(-c3ccc(OC)cc3)nn2)cc1 | 80 | - | - | - | - | -
Cc1nnc(Sc2c(N)n(C)c(=O)n(C)c2=O)s1 | . | - | . | . | - | -
c1cncc(-c2nnc(-c3ccco3)o2)c1 | - | - | - | - | - | -
COc1ccc2nc(SCc3cccnc3)c(C#N)cc2c1 | . | 202[fluorescence artefact?] | . | . | - | -
CCOC(=O)c1c(N)sc(C(=O)Nc2cc(C)ccc2C)c1C | . | . | . | - | . | .
c1c2c(cc3sc(N4CCOCC4)nc13)OCO2 | 58 | - | - | - | - | -
O=C(c1cc2ncc(Br)cn2n1)N1CCN(C(=O)c2ccco2)CC1 | - | - | - | - | 61 | 52
Cc1ccc(C(=O)Nc2ncc(Cc3ccc(F)cc3)s2)o1 | 119 | - | - | - | - | -
Nc1ccc(-n2c(N)c(C(=O)NCc3ccc4c(c3)OCO4)c3nc4ccccc4nc32)cc1 | - | - | - | - | 79[fluorescence artefact?] | -
SMILES | SF1 activator | ERa coact pot | RORA act | BAP1 inh | ERa SRC1 inh | ERb coact inh
Clc1ccc(-c2nnc3sc(Cc4cccs4)nn23)cc1 | - | - | - | . | - | -
Clc1ccc2nc(CSc3nc4ccccc4o3)cn2c1 | 50 | - | - | - | - | -
COc1ccc(-c2nnc(SCC(=O)Nc3sc4c(c3C#N)CCCC4)n2-c2ccccc2)cc1 | . | 229.5[fluorescence artefact?] | . | . | - | -
O=C(Nc1ccc2c(c1)nc1n2CCN(C2CCCCC2)C1)c1ccco1 | - | - | - | . | 61 | 53
COC(=O)C1=C(C)NC(=O)NC1c1ccc(OCc2ccccc2)c(OC)c1 (configuration not stated) | . | . | . | - | . | .
CCOc1ccccc1C(=O)Nc1ccc(C)cn1 | . | . | . | - | . | .
COc1cc(C(=S)N2CCCC2)cc(OC)c1O | . | - | . | . | 63.4[fluorescence artefact?] | -
COC(=O)c1cc2ccsc2n1CC(=O)Nc1ccc(N(C)C)cc1 | - | - | - | . | 54.9 | -
O=C(COc1ncnc2ccccc12)c1ccc2c(c1)OCCO2 | 58.5 | - | - | - | - | -
COc1ccc2c(C)cc(SCC(=O)c3ccc4c(c3)OCO4)nc2c1 | . | 300[fluorescence artefact?] | . | . | - | -
